Source: ChEMBL document CHEMBL1140550, “New 'chemical probes' to examine the role of the hFPRL1 (or ALXR) receptor in inflammation” (Bioorg Med Chem Lett, 2007)
Activity calls are given as the source filed them. The calls are words filed in the database; no cut-off is given here.

Experiments:
[1] = Inhibition of fMLP-induced human PMN migration after 45 mins; type: functional; conditions: 0.75 h
In short: (§1)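 Human polymorphonuclear neutrophils from at least three donors, exposed to compound (final DMSO 0.1%). Migration toward a gradient of IL-8 or fMLP chemo-attractant (10 nM each) followed by fluorescence. Mean IC50 reported.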

[2] = Inhibition of IL8-induced human PMN migration after 45 mins; type: functional; conditions: 0.75 h; in short: as §1
[3] = system: Blood; assay: Stimulation of IL6 secretion in human whole blood after 18 hrs; type: functional, tissue-based
In short: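 Heparinized human whole blood, 50% final, preincubated with compound for 1 h at 37 °C, 5% CO2, then stimulated with IL-1β (300 pM final) for 18 h. Final DMSO 0.1%. IL-6 in supernatant/plasma measured by electrochemiluminescence immunoassay.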

[4] = molecular target: T1, N-formyl peptide receptor 2 (Homo sapiens, UniProt P25090); assay: Agonist activity at human recombinant FPRL1 expressed in CHO cells assessed as calcium flux by aequorin based bioluminescence assay; type: functional, cell-based
T1 sequence (P25090 whole entry): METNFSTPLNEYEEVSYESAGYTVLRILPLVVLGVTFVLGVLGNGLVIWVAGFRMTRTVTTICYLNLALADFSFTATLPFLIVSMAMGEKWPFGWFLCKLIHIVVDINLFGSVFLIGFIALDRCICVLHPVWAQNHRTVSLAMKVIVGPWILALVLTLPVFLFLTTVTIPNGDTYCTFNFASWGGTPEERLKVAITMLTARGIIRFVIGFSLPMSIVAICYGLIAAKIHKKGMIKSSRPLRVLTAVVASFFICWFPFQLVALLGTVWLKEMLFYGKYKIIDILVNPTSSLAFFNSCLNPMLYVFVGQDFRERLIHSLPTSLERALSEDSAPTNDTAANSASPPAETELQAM
In short: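 EC50 from Ca2+ flux in recombinant CHO cells co-expressing human FPRL1, Gα15 protein and aequorin. Values without standard deviation are the mean of two data points.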

[5] = molecular target: T2, fMet-Leu-Phe receptor (Homo sapiens, UniProt P21462); assay: Agonist activity at human recombinant FPR expressed in CHO cells assessed as calcium flux by aequorin based bioluminescence assay; type: functional, cell-based
T2 sequence (P21462 whole entry): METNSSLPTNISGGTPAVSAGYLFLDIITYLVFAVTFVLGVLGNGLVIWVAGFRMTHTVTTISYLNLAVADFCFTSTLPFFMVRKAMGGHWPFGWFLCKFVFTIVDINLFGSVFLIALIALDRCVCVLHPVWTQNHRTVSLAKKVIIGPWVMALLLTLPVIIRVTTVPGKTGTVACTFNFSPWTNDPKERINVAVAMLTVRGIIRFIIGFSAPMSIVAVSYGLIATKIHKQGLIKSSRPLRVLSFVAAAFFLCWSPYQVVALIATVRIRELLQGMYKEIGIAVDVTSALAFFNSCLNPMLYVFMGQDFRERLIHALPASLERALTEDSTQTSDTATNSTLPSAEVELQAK
In short: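 CHO cells stably transfected with human FPR, aequorin and Gα15 protein; EC50 derived from Ca2+ flux read by aequorin luminescence.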

Row | IC50 [1] [nM] | IC50 [2] [nM] | EC50 [4] [nM] | EC50 [5] [µM] | SMILES | Activity [3]
1 | 640 | 240 | – | – | CC(C)c1c(NC(=O)Nc2ccc(Cl)cc2)c(=O)n(-c2ccccc2)n1C | Active
2 | – | – | 1870 | > 10 | CCc1nc2ccccc2n1[C@@H]1CCN(C(=O)c2nc3ccc(OC)cc3[nH]2)C1 | –
3 | – | – | > 10000 | – | CC(C)c1c(NC(=O)Nc2ccccc2Cl)c(=O)n(-c2ccccc2)n1C | –
